TCR-CD3 inh – inhibitors of human TCR-CD3 interaction, primary screen, biochemical, fluorescence, TAMRA-labeled TCR probe. AID 651800, 2012. T-cell receptor (TCR). 360,000 compounds, 0.37% hits. inhibition, % at 9.4 µM; in the data active = inhibition above about 19%;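 note: recombinant mutant TCR 2C K166C tagged with TAMRA read by polarization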
PRMT1 FP inh – PRMT1 methyltransferase inhibitors, primary screen, biochemical, fluorescence polarization. Protein arginine N-methyltransferase 1 (Homo sapiens), Q99873. recombinant PRMT1, activity-based probe fluorescence polarization. 370,000 compounds, 1.3% hits. inhibition, % at 2.79 µM;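 active = inhibition above about 21% made by adding two undisclosed values, limit read from the data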
SIAE inh – human SIAE inhibitors, primary screen, biochemical, fluorescence polarization, FP-Rh probe, 1536-well HTS; inhibition, % at 9.66 µM; SIAE FP-Rh probe binding; Sialate O-acetylesterase (Homo sapiens), Q9HAT2; 370,000 compounds, 0.69% hits; AID 1053197, 2014;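 active = inhibition above a cutoff: mean of compounds within the control limits plus 3 SD of those, cut at about 17% in these data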
ATG4B inhibitor – ATG4B protease inhibitors, primary screen, biochemical, fluorescence, uHTS | Cysteine protease ATG4B (Homo sapiens), Q9Y4P1 | ATG4B cleavage of LC3-PLA2, NBD-HPC fluorescence, 1 h | inhibition, % at 8.33 µM | 340,000 compounds, 0.51% hits; in the data active = inhibition above about 40%
mABHD4 FP – ABHD4 inhibitors, primary screen, biochemical, fluorescence polarization, mouse | purified mABHD4, FP-Rh probe fluorescence polarization | 370,000 compounds, 0.54% hits | (Lyso)-N-acylphosphatidylethanolamine lipase (Mus musculus), Q8VD66 | inhibition, % at 8.92 µM;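 active = inhibition exceeding the mean over every tested compound plus 3 SD, cut at about 30% in these data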
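Test system: mouse ABHD4 enzyme, wild type. Reagent: FP-Rh fluorescent activity-based probe, added after compound pre-incubation. Timing: pre-incubation 45 min, probe exposure 60 min, at 25 °C. Technique: FP readout, ex 525 nm / em 598 nm. Benchmarks: high control S159A mutant with DMSO, low control median of compound wells.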
HTRA1 inh – HTRA1 serine protease inhibitors, primary screen, biochemical, fluorescence polarization, HTS | recombinant HTRA1, FP-rhodamine activity-based probe | inhibition, % at 5.96 µM | 340,000 compounds, 0.5% hits | AID 504803, 2011; in the data active = inhibition above about 36%
Target sequence (Q92743 whole entry, looked up): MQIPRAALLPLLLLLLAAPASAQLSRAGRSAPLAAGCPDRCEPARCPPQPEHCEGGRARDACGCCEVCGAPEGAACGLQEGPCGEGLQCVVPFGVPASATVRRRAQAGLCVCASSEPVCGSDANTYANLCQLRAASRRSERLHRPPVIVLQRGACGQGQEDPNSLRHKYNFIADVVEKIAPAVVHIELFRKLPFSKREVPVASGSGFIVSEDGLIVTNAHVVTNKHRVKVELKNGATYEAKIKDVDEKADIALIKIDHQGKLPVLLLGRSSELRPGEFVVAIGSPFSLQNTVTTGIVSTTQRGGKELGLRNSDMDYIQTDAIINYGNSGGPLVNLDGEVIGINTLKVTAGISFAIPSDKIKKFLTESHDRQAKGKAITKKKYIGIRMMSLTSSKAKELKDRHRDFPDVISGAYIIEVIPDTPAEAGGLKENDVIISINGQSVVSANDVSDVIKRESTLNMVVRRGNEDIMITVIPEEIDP
PRMT1 inh conf – PRMT1 methyltransferase inhibitors, confirmation, biochemical, fluorescence polarization, triplicate; shares compounds with PRMT1 FP inh; recombinant His-PRMT1, activity-based probe fluorescence polarization; inhibition, % at 2.79 µM; 3,300 compounds, 42% hits; AID 687036, 2013;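 active = mean inhibition across replicates above the hit cutoff derived for the earlier primary screen, cut at about 22% in these data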
Large screens that a line does not name were inactive (follow-up assays come after a bar, where shown). Only some compounds are listed: those with a hit (about 2.9% of all), similar ones and a draw of the others.

C=CCN1C(=O)[C@@H](CC(=O)NCc2ccc(OC)c(OC)c2)[C@]2(C(=O)OC)CCCCC=C12	none (no result: TCR-CD3 inh, ATG4B inhibitor, HTRA1 inh)
CCOc1ccc(N2C(=O)CC(NCCc3c[nH]c4ccccc34)C2=O)cc1 (configuration not stated)	PRMT1 FP inh 31 | PRMT1 inh conf inactive
Cc1cc(C)c2c(=O)n(CC(=O)Nc3cccc(F)c3)sc2n1	PRMT1 FP inh 90 | PRMT1 inh conf 84
CC[n+]1c(C)sc2c3ccsc3ccc21	PRMT1 FP inh 38 | PRMT1 inh conf 64
COc1ccc2nc(NC(=S)N(C)C)sc2c1	PRMT1 FP inh 28 | PRMT1 inh conf inactive
COC(=O)C1=C(C)N(Cc2cccc(C(F)(F)F)c2)C(=NCc2ccc3c(c2)OCO3)NC1c1cccc(C(F)(F)F)c1 (configuration not stated)	none (no result: ATG4B inhibitor, HTRA1 inh)
O=C(NCCc1c[nH]c2ccccc12)OCc1cn(Cc2cccc(F)c2)nn1	none (no result: TCR-CD3 inh, ATG4B inhibitor, HTRA1 inh)
CCN1C(=O)/C(=C\c2cccs2)C(C(=O)OC)=C1C	none
COc1cc(/C=C/c2sc3ccccc3[n+]2CCCS(=O)(=O)[O-])ccc1O	none
O=C(CSC1=Nc2ccccc2C2CC=NN12)Nc1ccc(F)cc1Cl (configuration not stated)	PRMT1 FP inh 32.3 | PRMT1 inh conf 43.1
Cc1nc(SCc2ccc(O)c([N+](=O)[O-])c2)c([N+](=O)[O-])[nH]1	PRMT1 FP inh 35 | PRMT1 inh conf inactive
Cc1ccc(S(=O)(=O)N2CCN(C(=O)CN3CCN(c4ccc(O)cc4)CC3)CC2)cc1	PRMT1 FP inh 34 | PRMT1 inh conf inactive
CCc1ccc2oc(-c3ccc(OC)cc3)cc(=Nc3c(C)n(C)n(-c4ccccc4)c3=O)c2c1	none
O=c1c([N+](=O)[O-])c(Cl)c2ccccc2n1Cc1ccccc1	PRMT1 FP inh 43 (no result: TCR-CD3 inh, ATG4B inhibitor, HTRA1 inh) | PRMT1 inh conf 36
Cc1cc(C)c2c(=O)n(CC(=O)Nc3ccc(Cl)cc3)sc2n1	PRMT1 FP inh 91 | PRMT1 inh conf 84
CC1(C)c2ccccc2N2CC(=O)N(CC(N)=O)C21C (configuration not stated)	PRMT1 FP inh 56 | PRMT1 inh conf inactive
CCOC(=O)[C@]12CCCC3=C1N(CCC3)C(=O)[C@@H](CC(=O)N1CCCC1)C2	none (no result: TCR-CD3 inh, ATG4B inhibitor, HTRA1 inh)
O=C(c1cc(Cl)cc(Cl)c1)N1CC[C@H]2[C@H](CCCN2Cc2cc(F)cc(F)c2)C1	none (no result: TCR-CD3 inh, ATG4B inhibitor, HTRA1 inh)
CCCCNC(=O)C[C@H]1C(=O)N(CCCOC)C2=CCCCC[C@]21C(=O)OC	none (no result: TCR-CD3 inh, ATG4B inhibitor, HTRA1 inh)
CCOC(=O)C1=NNC(C(=O)c2ccccc2)C1c1ccc(Cl)cc1 (configuration not stated)	none
O=C1CC(N2CCC(C(=O)N3CCCCC3)CC2)C(=O)N1 (configuration not stated)	PRMT1 FP inh 62 | PRMT1 inh conf inactive
CC(=O)N1N=C(c2cccs2)CC1c1ccco1 (configuration not stated)	none
O=C(c1ccncc1)N1CC[C@H]2[C@H](CCCN2Cc2cc(F)cc(F)c2)C1	none (no result: TCR-CD3 inh, ATG4B inhibitor, HTRA1 inh)
Nc1ccc2nc(-c3ccccc3)cnc2c1	PRMT1 FP inh 30.8 | PRMT1 inh conf 32.6
CCC(=O)N1CCc2cc(Br)c(S(=O)(=O)N3CCC(C(=O)NC(C)(C)C)CC3)cc21	none (no result: TCR-CD3 inh, ATG4B inhibitor, HTRA1 inh)
CC(C)OC(=O)CSc1nnc(-c2ccccn2)n1-c1ccccc1	none
c1coc(-c2cc3nc(NCc4ccc5c(c4)OCO5)ccn3n2)c1	PRMT1 FP inh 32 (no result: ATG4B inhibitor, HTRA1 inh) | PRMT1 inh conf inactive
CCOc1ccc(NC(=O)Cn2sc3nc(C)cc(C)c3c2=O)cc1	none (no result: TCR-CD3 inh, PRMT1 FP inh, SIAE inh, mABHD4 FP)
Cc1ccc(C(=O)NCC(=O)NCC(=O)OCC(=O)c2ccc([N+](=O)[O-])cc2)cc1	PRMT1 FP inh 63 | PRMT1 inh conf 43
COCCOC(=O)C1=C(C)NC(=O)NC1c1cn(-c2ccccc2)nc1-c1cccs1 (configuration not stated)	none
